Test results reported in ChEMBL document CHEMBL4513216, “Probing the Open Global Health Chemical Diversity Library for Multistage-Active Starting Points for Next-Generation Antimalarials” (ACS Infect Dis, 2020).

Experiment: Toxicity liver stage against HepG2, at 10uM
Format: cell-based
Set-up: test concentration 10 uM, cell line HepG2-A16-CD81EGFP
Settings: human, HepG2-A16-CD81EGFP cells; read-out: INHIBITION
In short: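 Uninfected HepG2-A16-CD81EGFP cells, 3 × 10^3 per well, 1536-well, plated on prespotted compound at 10 μM final, parasite-free screening media added to match infected plates; puromycin 10 μM positive, DMSO 0.5% negative; run in parallel with 48 h PbLuc assay at 37 °C, 5% CO2; viability by CellTiter-Glo luminescence, normalized to controls.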

Cc1cnc(C)c(N2C[C@H]3OC(=O)N(C4CCCC4)[C@H]3C2)n1
cytotoxicity at 10 µM: 12.5%

Cc1cc(NC2CCCN(Cc3ccc(F)cc3)C2)n2nc(C)cc2n1 (stereo not given)
cytotoxicity at 10 µM: 0.0152%

CN(Cc1csc(-c2ccccc2)n1)C(=O)CCn1ccccc1=O
cytotoxicity at 10 µM: -2.84%

CC(=O)N[C@@H]1Cc2ccccc2[C@H]1Nc1ccncn1
cytotoxicity at 10 µM: -43.6%

CCn1nc(CNC(=O)C2CCCN(CC(N)=O)C2)c2ccccc21 (stereo not given)
cytotoxicity at 10 µM: -9.65%

CSC(C)CCN1CCC(n2cc(C3CCCCC3)nn2)CC1 (stereo not given)
cytotoxicity at 10 µM: -1.39%

CCc1c(C)nc(N)nc1N1CCCC(c2nc(CCOC)no2)C1 (stereo not given)
cytotoxicity at 10 µM: 31.5%

COc1ccc(C(=O)C2CCCN(Cc3cc(C)n[nH]3)C2)c(OC)c1 (stereo not given)
cytotoxicity at 10 µM: -6.77%

CSCCc1c(-c2ccccc2)ncn1CC(C)(C)N1CCOCC1
cytotoxicity at 10 µM: -47.4%

Cc1ccsc1CN(C)Cc1ncccc1C(=O)O
cytotoxicity at 10 µM: -2.55%

O=C(c1cnc2c(c1)CCC2)N1CCCC(CO)(CC2CC2)C1 (stereo not given)
cytotoxicity at 10 µM: -42.1%

CCCc1cc(C(=O)N(C)Cc2ccc(OC)c3ncccc23)n(C)n1
cytotoxicity at 10 µM: 37.2%

O[C@H]1Cc2ccccc2[C@H]1n1ccnc1-c1cc2n(n1)CCNC2
cytotoxicity at 10 µM: 1.58%

O=C1N(Cc2ccc(F)c(F)c2)CCCC1(O)CNCC1CCCCC1 (stereo not given)
cytotoxicity at 10 µM: 10.5%

O=C(NCCN1CCc2ccccc21)c1cc(-c2ccc(O)cc2)n[nH]1
cytotoxicity at 10 µM: 1.91%

COc1cccc(CCC2CCCN(C(=O)c3ccc(OC)o3)C2)c1 (stereo not given)
cytotoxicity at 10 µM: 9.9%

O=C1N(Cc2cccc(F)c2F)CCCC1(O)CNCC1CCCCC1 (stereo not given)
cytotoxicity at 10 µM: -1.29%

N#Cc1cccc(C(=O)N2CCCC(O)(CO)CC2)c1 (stereo not given)
cytotoxicity at 10 µM: 1.29%

NC(=O)c1cc2c(nc1Oc1ccc(CN3CCCC3)cc1F)CCC2
cytotoxicity at 10 µM: -3.62%

CNC(=O)c1cn2cc(-c3ccc(F)cc3)n(CC=C(C)C)c(=O)c2n1
cytotoxicity at 10 µM: -52.2%

Cc1cc(C)cc(CN2CCN(Cc3cccc(CCN)c3)CC2=O)c1
cytotoxicity at 10 µM: -18.3%

Cc1nn(C)c(C)c1-c1ccnc(N(C)Cc2nc(C(C)C)no2)n1
cytotoxicity at 10 µM: 20.6%

Cc1ccsc1CN(CCN(C)C)C(=O)C1=NNC(=O)CC1
cytotoxicity at 10 µM: -13.4%

CC(C)Cc1cc(C(=O)N2CCC[C@H]2C(=O)N2CCOCC2)on1
cytotoxicity at 10 µM: 6.07%

CCc1ccccc1OCCN(C)C(=O)CCN1CCCCO1
cytotoxicity at 10 µM: -57.1%

CCCc1cc(CNC2CCN(c3nc4ccccc4s3)CC2)on1
cytotoxicity at 10 µM: -4.34%

Cc1c(C(=O)N2CCC(N3CCCCC3)CC2)n(C)c2ccc(Cl)cc12
cytotoxicity at 10 µM: -63.8%

COCc1nc2ncc3c(=O)n(-c4ccccc4OC)ccc3n2n1
cytotoxicity at 10 µM: -8.17%

COc1cc(CN2CCCC2)ccc1Oc1ccc2c(c1)CC(CN)O2 (stereo not given)
cytotoxicity at 10 µM: -7.79%

Cc1ccsc1-c1nnc(C2CCN(Cc3ccc(F)cc3)CC2)o1
cytotoxicity at 10 µM: 4.58%

O=C(O)CC(NC(=O)c1ccccc1OC(F)F)c1cccs1 (stereo not given)
cytotoxicity at 10 µM: -10.8%

CCc1nc(C(=O)N2CCCC2)nn1-c1ccccc1Cl
cytotoxicity at 10 µM: -3.17%

CCOc1ccc(S(=O)(=O)NCc2cccnc2N(C)C)cc1
cytotoxicity at 10 µM: 34.7%

CCc1nc(CN(C)C2CCN(Cc3cnc(C)cn3)C2)no1 (stereo not given)
cytotoxicity at 10 µM: 4.23%

Cc1nccn1CC1CCCN1CCCc1nc(-c2cccs2)no1 (stereo not given)
cytotoxicity at 10 µM: -1.84%

CCOc1ccc(N(CC(=O)c2ccccc2)C2=NCCCCC2)cc1
cytotoxicity at 10 µM: -2.02%

Clc1ccc(C2(CNC3=NCCN3)CCCC2)cc1
cytotoxicity at 10 µM: 14.4%

O=S(=O)(c1cccs1)N1Cc2nc(CN3CCCC3)oc2C1
cytotoxicity at 10 µM: -118%

CCOC(=O)c1ccccc1NC(=O)CN(C)Cc1ccccc1Cl
cytotoxicity at 10 µM: -5.65%

COc1cccc(-c2noc(C3CCN(CC4CCCCC4)C3)n2)c1 (stereo not given)
cytotoxicity at 10 µM: -3.44%

CNC(=O)COC1COC2(CCN(Cc3cccnc3)CC2)C1 (stereo not given)
cytotoxicity at 10 µM: 6.53%

CCCN1CCC2(C1)c1ccccc1S(=O)(=O)N2Cc1ccccc1 (stereo not given)
cytotoxicity at 10 µM: 16.7%

Cc1ccc2c(c1)C1(CCNCC1)CC2NC1CC1 (stereo not given)
cytotoxicity at 10 µM: -117%

CN(C)C(=O)CN1CCC2(COCc3cnc(-c4cccnc4)nc32)C1 (stereo not given)
cytotoxicity at 10 µM: -115%

Fc1cccc(CNCC2OCCc3cn(CC4CCOCC4)nc32)c1 (stereo not given)
cytotoxicity at 10 µM: -77.1%

O=C(Cc1ccccn1)N1CCN2C[C@H](Oc3cncnc3)C[C@H]2C1
cytotoxicity at 10 µM: -73%

Cc1ccc(CN2CC[C@@H]3[C@H]2CCC(=O)N3Cc2ccncc2)s1
cytotoxicity at 10 µM: -65.6%

Cc1cc(CN2CCc3c(CNc4ncccn4)cncc3C2)oc1C
cytotoxicity at 10 µM: -82.6%

Cc1noc(C)c1CN1CCc2ncnc(-c3ccc(F)cc3)c2CC1
cytotoxicity at 10 µM: -100%

Cn1cc(CN2C[C@H]3CCC[C@@]3(COc3ccccn3)C2)cn1
cytotoxicity at 10 µM: -107%

COc1cc(N2C[C@@H]3COC[C@]3(COCc3ccccn3)C2)ncn1
cytotoxicity at 10 µM: -73.2%

Fc1ccc(CN2C[C@@H]3OCCN(CC4CCCO4)[C@@H]3C2)cc1 (stereo not given in full)
cytotoxicity at 10 µM: -86.3%

COc1cc2c(cc1CNCc1ccnc(-n3cccn3)c1)OC(C)C2 (stereo not given)
cytotoxicity at 10 µM: 11.2%

O=C(c1ccc(F)c(Cl)c1)N1C[C@H]2CC[C@@H](C1)N(Cc1ccccc1)C2
cytotoxicity at 10 µM: -8.28%

CC1(C)[C@@H]2CC=C(CN3CCCn4nc(C(=O)NCCO)cc4C3)[C@H]1C2
cytotoxicity at 10 µM: -40.3%
